Test results reported in ChEMBL document CHEMBL1153775, “Synthesis, structure elucidation and antitumour activity of N-substituted amides of 3-(3-ethylthio-1,2,4-triazol-5-yl)propenoic acid” (Eur J Med Chem, 2009).

How the values were obtained:
[1] = tested on: A549; assay: Cytotoxicity against human A549 cells assessed as growth inhibition at 0.16 mM after 48 hrs by spectrophotometer using BrdU labeling; assay type: functional; details: A549, 48 h, read-out: GI
[2] = tested on: T47D; assay: Cytotoxicity against human T47D cells assessed as growth inhibition at 0.03 mM after 48 hrs by spectrophotometer using BrdU labeling; assay type: functional; details: read-out: GI
[3] = tested on: A549; assay: Cytotoxicity against human A549 cells assessed as growth inhibition at 0.03 mM after 72 hrs by spectrophotometer using BrdU labeling; assay type: functional; details: A549, 72 h, read-out: GI
[4] = Cytotoxicity against human HSF cells assessed as growth inhibition at 0.16 mM after 72 hrs by spectrophotometer using BrdU labeling; assay type: cell-based; details: read-out: GI
[5] = Cytotoxicity against human HSF cells assessed as growth inhibition at 0.16 mM after 24 hrs by spectrophotometer using BrdU labeling; assay type: cell-based; details: read-out: GI
[6] = tested on: T47D; assay: Cytotoxicity against human T47D cells assessed as growth inhibition at 0.16 mM after 48 hrs by spectrophotometer using BrdU labeling; assay type: functional; details: read-out: GI
[7] = tested on: A549; assay: Cytotoxicity against human A549 cells assessed as growth inhibition at 0.03 mM after 48 hrs by spectrophotometer using BrdU labeling; assay type: functional; details: A549, 48 h, read-out: GI
[8] = Cytotoxicity against human HSF cells assessed as growth inhibition at 0.03 mM after 24 hrs by spectrophotometer using BrdU labeling; assay type: cell-based; details: read-out: GI
[9] = tested on: A549; assay: Cytotoxicity against human A549 cells assessed as growth inhibition at 0.16 mM after 72 hrs by spectrophotometer using BrdU labeling; assay type: functional; details: A549, 72 h, read-out: GI
[10] = tested on: T47D; assay: Cytotoxicity against human T47D cells assessed as growth inhibition at 0.16 mM after 24 hrs by spectrophotometer using BrdU labeling; assay type: functional; details: read-out: GI
[11] = tested on: T47D; assay: Cytotoxicity against human T47D cells assessed as growth inhibition at 0.03 mM after 24 hrs by spectrophotometer using BrdU labeling; assay type: functional; details: read-out: GI
[12] = tested on: T47D; assay: Cytotoxicity against human T47D cells assessed as growth inhibition at 0.32 mM after 24 hrs by spectrophotometer using BrdU labeling; assay type: functional; details: read-out: GI
Procedure, shortened: (§1)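 Human breast carcinoma T47D cells were plated at 10⁴ cells per mL on microtiter plates. Each compound was added at three doses, given as mM equivalents of three mass concentrations. Plates were incubated for 24, 48 or 72 h. The read-out was percent growth inhibition (GI).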

[13] = Cytotoxicity against human HSF cells assessed as growth inhibition at 0.03 mM after 72 hrs by spectrophotometer using BrdU labeling; assay type: cell-based; details: read-out: GI
[14] = tested on: A549; assay: Cytotoxicity against human A549 cells assessed as growth inhibition at 0.32 mM after 72 hrs by spectrophotometer using BrdU labeling; assay type: functional; details: A549, 72 h, read-out: GI
[15] = tested on: A549; assay: Cytotoxicity against human A549 cells assessed as growth inhibition at 0.32 mM after 24 hrs by spectrophotometer using BrdU labeling; assay type: functional; details: A549, 24 h, read-out: GI
[16] = Cytotoxicity against human HSF cells assessed as growth inhibition at 0.32 mM after 24 hrs by spectrophotometer using BrdU labeling; assay type: cell-based; details: read-out: GI
[17] = tested on: T47D; assay: Cytotoxicity against human T47D cells assessed as growth inhibition at 0.16 mM after 72 hrs by spectrophotometer using BrdU labeling; assay type: functional; details: read-out: GI; procedure, shortened: as §1
[18] = tested on: A549; assay: Cytotoxicity against human A549 cells assessed as growth inhibition at 0.03 mM after 24 hrs by spectrophotometer using BrdU labeling; assay type: functional; details: A549, 24 h, read-out: GI
[19] = tested on: A549; assay: Cytotoxicity against human A549 cells assessed as growth inhibition at 0.32 mM after 48 hrs by spectrophotometer using BrdU labeling; assay type: functional; details: A549, 48 h, read-out: GI
[20] = Cytotoxicity against human HSF cells assessed as growth inhibition at 0.32 mM after 48 hrs by spectrophotometer using BrdU labeling; assay type: cell-based; details: read-out: GI
[21] = Cytotoxicity against human HSF cells assessed as growth inhibition at 0.16 mM after 48 hrs by spectrophotometer using BrdU labeling; assay type: cell-based; details: read-out: GI
[22] = tested on: T47D; assay: Cytotoxicity against human T47D cells assessed as growth inhibition at 0.03 mM after 72 hrs by spectrophotometer using BrdU labeling; assay type: functional; details: read-out: GI
[23] = tested on: A549; assay: Cytotoxicity against human A549 cells assessed as growth inhibition at 0.16 mM after 24 hrs by spectrophotometer using BrdU labeling; assay type: functional; details: A549, 24 h, read-out: GI
[24] = tested on: T47D; assay: Cytotoxicity against human T47D cells assessed as growth inhibition at 0.32 mM after 48 hrs by spectrophotometer using BrdU labeling; assay type: functional; details: read-out: GI; procedure, shortened: as §1
[25] = tested on: T47D; assay: Cytotoxicity against human T47D cells assessed as growth inhibition at 0.32 mM after 72 hrs by spectrophotometer using BrdU labeling; assay type: functional; details: read-out: GI; procedure, shortened: as §1
[26] = Cytotoxicity against human HSF cells assessed as growth inhibition at 0.03 mM after 48 hrs by spectrophotometer using BrdU labeling; assay type: cell-based; details: read-out: GI
[27] = Cytotoxicity against human HSF cells assessed as growth inhibition at 0.32 mM after 72 hrs by spectrophotometer using BrdU labeling; assay type: cell-based; details: read-out: GI
[28] = Cytotoxicity against human HSF cells assessed as growth inhibition at 0.28 mM after 72 hrs by spectrophotometer using BrdU labeling; assay type: cell-based; details: read-out: GI
[29] = tested on: A549; assay: Cytotoxicity against human A549 cells assessed as growth inhibition at 0.14 mM after 48 hrs by spectrophotometer using BrdU labeling; assay type: functional; details: A549, 48 h, read-out: GI
[30] = tested on: T47D; assay: Cytotoxicity against human T47D cells assessed as growth inhibition at 0.14 mM after 24 hrs by spectrophotometer using BrdU labeling; assay type: functional; details: read-out: GI
[31] = tested on: T47D; assay: Cytotoxicity against human T47D cells assessed as growth inhibition at 0.28 mM after 48 hrs by spectrophotometer using BrdU labeling; assay type: functional; details: read-out: GI; procedure, shortened: as §1
[32] = tested on: T47D; assay: Cytotoxicity against human T47D cells assessed as growth inhibition at 0.28 mM after 72 hrs by spectrophotometer using BrdU labeling; assay type: functional; details: read-out: GI; procedure, shortened: as §1
[33] = tested on: A549; assay: Cytotoxicity against human A549 cells assessed as growth inhibition at 0.28 mM after 72 hrs by spectrophotometer using BrdU labeling; assay type: functional; details: A549, 72 h, read-out: GI
[34] = Cytotoxicity against human HSF cells assessed as growth inhibition at 0.14 mM after 48 hrs by spectrophotometer using BrdU labeling; assay type: cell-based; details: read-out: GI
[35] = tested on: A549; assay: Cytotoxicity against human A549 cells assessed as growth inhibition at 0.28 mM after 48 hrs by spectrophotometer using BrdU labeling; assay type: functional; details: A549, 48 h, read-out: GI
[36] = tested on: A549; assay: Cytotoxicity against human A549 cells assessed as growth inhibition at 0.14 mM after 24 hrs by spectrophotometer using BrdU labeling; assay type: functional; details: A549, 24 h, read-out: GI
[37] = Cytotoxicity against human HSF cells assessed as growth inhibition at 0.28 mM after 48 hrs by spectrophotometer using BrdU labeling; assay type: cell-based; details: read-out: GI
[38] = Cytotoxicity against human HSF cells assessed as growth inhibition at 0.28 mM after 24 hrs by spectrophotometer using BrdU labeling; assay type: cell-based; details: read-out: GI
[39] = Cytotoxicity against human HSF cells assessed as growth inhibition at 0.14 mM after 24 hrs by spectrophotometer using BrdU labeling; assay type: cell-based; details: read-out: GI
[40] = tested on: A549; assay: Cytotoxicity against human A549 cells assessed as growth inhibition at 0.28 mM after 24 hrs by spectrophotometer using BrdU labeling; assay type: functional; details: A549, 24 h, read-out: GI
[41] = tested on: T47D; assay: Cytotoxicity against human T47D cells assessed as growth inhibition at 0.14 mM after 72 hrs by spectrophotometer using BrdU labeling; assay type: functional; details: read-out: GI
[42] = tested on: T47D; assay: Cytotoxicity against human T47D cells assessed as growth inhibition at 0.14 mM after 48 hrs by spectrophotometer using BrdU labeling; assay type: functional; details: read-out: GI
[43] = Cytotoxicity against human HSF cells assessed as growth inhibition at 0.14 mM after 72 hrs by spectrophotometer using BrdU labeling; assay type: cell-based; details: read-out: GI
[44] = tested on: A549; assay: Cytotoxicity against human A549 cells assessed as growth inhibition at 0.14 mM after 72 hrs by spectrophotometer using BrdU labeling; assay type: functional; details: A549, 72 h, read-out: GI
[45] = tested on: T47D; assay: Cytotoxicity against human T47D cells assessed as growth inhibition at 0.28 mM after 24 hrs by spectrophotometer using BrdU labeling; assay type: functional; details: read-out: GI; procedure, shortened: as §1

CCSc1n[nH]c(/C=C\C(=O)Nc2ccccc2Cl)n1
90%: inhibition of growth at 320 µM [25]
75%: inhibition of growth at 320 µM [14] | inhibition at 72 h, 320 µM [27]
0%: inhibition of growth at 30 µM [2] | inhibition at 72 h, 160 µM [4] | inhibition at 24 h, 160 µM [5] | inhibition at 24 h, 30 µM [8] | inhibition of growth at 160 µM [10] | inhibition of growth at 30 µM [11] | inhibition of growth at 320 µM [12] | inhibition at 48 h, 160 µM [21] | inhibition at 48 h, 30 µM [26]
50%: inhibition of growth at 160 µM [1] | inhibition of growth at 160 µM [9] | inhibition of growth at 320 µM [15] | inhibition of growth at 160 µM [17] | inhibition of growth at 320 µM [19] | inhibition at 48 h, 320 µM [20] | inhibition of growth at 160 µM [23]
5%: inhibition at 72 h, 30 µM [13] | inhibition of growth at 30 µM [22]
25%: inhibition of growth at 30 µM [3] | inhibition of growth at 30 µM [7] | inhibition at 24 h, 320 µM [16] | inhibition of growth at 30 µM [18]
10%: inhibition of growth at 160 µM [6] | inhibition of growth at 320 µM [24]

CCSc1n[nH]c(/C=C\C(=O)Nc2ccc(Br)cc2)n1
75%: inhibition of growth at 280 µM [33] | inhibition at 48 h, 140 µM [34] | inhibition at 48 h, 280 µM [37] | inhibition at 24 h, 280 µM [38] | inhibition at 24 h, 140 µM [39] | inhibition at 72 h, 140 µM [43]
20%: inhibition of growth at 280 µM [31]
25%: inhibition of growth at 30 µM [7] | inhibition of growth at 280 µM [32] | inhibition of growth at 30 µM [18] | inhibition of growth at 140 µM [41]
5%: inhibition of growth at 140 µM [30] | inhibition of growth at 280 µM [45]
50%: inhibition at 72 h, 280 µM [28] | inhibition of growth at 140 µM [29] | inhibition of growth at 280 µM [35] | inhibition of growth at 140 µM [36] | inhibition of growth at 280 µM [40] | inhibition of growth at 140 µM [44]
0%: inhibition of growth at 30 µM [2] | inhibition of growth at 30 µM [3] | inhibition at 24 h, 30 µM [8] | inhibition of growth at 30 µM [11] | inhibition at 72 h, 30 µM [13] | inhibition of growth at 30 µM [22] | inhibition at 48 h, 30 µM [26]
10%: inhibition of growth at 140 µM [42]
